{
  "source": "ChEMBL document CHEMBL3352791",
  "about": "“Thioaryl naphthylmethanone oxime ether analogs as novel anticancer agents” (J Med Chem, 2014)",
  "key": {"[1]": {"biological_target": "Platelet-derived growth factor receptor alpha (Homo sapiens) (UniProt P16234)", "sequence (P16234 whole entry)": "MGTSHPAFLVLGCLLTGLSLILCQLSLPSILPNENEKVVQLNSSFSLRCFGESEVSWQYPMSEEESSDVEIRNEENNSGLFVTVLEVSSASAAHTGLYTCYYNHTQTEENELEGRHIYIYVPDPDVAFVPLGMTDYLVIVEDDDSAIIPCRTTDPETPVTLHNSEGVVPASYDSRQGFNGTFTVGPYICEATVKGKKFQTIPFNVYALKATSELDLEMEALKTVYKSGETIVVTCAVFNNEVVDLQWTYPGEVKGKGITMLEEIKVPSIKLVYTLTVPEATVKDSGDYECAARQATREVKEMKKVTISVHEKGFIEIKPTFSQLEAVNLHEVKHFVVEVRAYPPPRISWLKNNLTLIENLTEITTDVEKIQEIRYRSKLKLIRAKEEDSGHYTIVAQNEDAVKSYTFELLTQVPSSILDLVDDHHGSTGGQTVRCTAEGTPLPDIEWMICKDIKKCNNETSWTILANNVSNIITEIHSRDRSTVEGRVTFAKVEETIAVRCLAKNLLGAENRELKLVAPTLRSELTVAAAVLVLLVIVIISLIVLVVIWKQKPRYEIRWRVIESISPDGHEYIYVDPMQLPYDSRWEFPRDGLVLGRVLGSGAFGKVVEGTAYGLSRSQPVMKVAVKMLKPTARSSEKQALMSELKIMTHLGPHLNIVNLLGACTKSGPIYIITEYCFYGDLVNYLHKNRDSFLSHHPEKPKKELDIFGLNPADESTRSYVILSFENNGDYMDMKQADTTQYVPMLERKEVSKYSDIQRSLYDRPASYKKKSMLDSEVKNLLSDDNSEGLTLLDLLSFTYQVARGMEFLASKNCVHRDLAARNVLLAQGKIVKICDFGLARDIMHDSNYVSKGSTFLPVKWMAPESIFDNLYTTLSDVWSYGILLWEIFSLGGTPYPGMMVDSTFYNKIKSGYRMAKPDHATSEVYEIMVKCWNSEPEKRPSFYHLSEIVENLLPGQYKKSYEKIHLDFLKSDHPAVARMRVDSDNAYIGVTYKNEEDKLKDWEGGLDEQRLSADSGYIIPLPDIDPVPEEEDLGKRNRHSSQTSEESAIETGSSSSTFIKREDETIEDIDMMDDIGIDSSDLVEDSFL", "test": "Inhibition of PDGFRalpha (unknown origin) at 10 uM", "summary_of_the_method": "(§1)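 Cell-free kinase profiling was run as a standard 33P-ATP-based in vitro kinase assay.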"}, "[2]": {"biological_target": "Mast/stem cell growth factor receptor Kit (Homo sapiens) (UniProt P10721)", "sequence (P10721 whole entry)": "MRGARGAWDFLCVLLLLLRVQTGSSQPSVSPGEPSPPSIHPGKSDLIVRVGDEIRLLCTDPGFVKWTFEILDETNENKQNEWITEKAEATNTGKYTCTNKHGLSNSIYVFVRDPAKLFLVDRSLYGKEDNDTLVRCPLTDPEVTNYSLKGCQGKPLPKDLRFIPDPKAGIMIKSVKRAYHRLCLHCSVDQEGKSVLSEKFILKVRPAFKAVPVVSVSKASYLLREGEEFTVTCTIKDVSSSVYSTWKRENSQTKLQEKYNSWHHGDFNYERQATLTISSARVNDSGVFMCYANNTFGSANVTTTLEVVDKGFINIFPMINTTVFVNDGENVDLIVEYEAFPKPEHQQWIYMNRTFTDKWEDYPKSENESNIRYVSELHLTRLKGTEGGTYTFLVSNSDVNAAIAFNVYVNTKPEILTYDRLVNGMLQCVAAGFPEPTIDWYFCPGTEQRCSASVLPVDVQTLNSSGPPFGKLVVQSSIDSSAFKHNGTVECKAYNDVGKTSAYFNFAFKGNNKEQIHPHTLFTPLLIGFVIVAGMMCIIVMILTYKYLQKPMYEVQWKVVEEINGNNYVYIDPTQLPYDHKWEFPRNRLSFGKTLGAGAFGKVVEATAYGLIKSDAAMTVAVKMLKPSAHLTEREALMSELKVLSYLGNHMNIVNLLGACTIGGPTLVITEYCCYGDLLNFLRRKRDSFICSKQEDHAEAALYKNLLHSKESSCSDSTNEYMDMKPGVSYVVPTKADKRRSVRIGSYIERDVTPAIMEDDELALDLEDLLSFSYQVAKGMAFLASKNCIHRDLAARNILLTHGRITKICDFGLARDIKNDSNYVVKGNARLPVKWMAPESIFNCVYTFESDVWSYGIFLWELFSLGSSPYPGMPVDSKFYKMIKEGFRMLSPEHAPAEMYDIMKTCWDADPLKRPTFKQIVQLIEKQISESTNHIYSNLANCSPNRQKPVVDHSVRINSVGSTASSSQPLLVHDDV", "test": "Inhibition of cKit (unknown origin) at 10 uM", "summary_of_the_method": "as §1"}, "[3]": {"biological_target": "Receptor-type tyrosine-protein kinase FLT3 (Homo sapiens) (UniProt P36888)", "test": "Inhibition of Flt3 (unknown origin) at 10 uM"}, "MDA-MB-231 [4]": {"test_system": "MDA-MB-231", "test": "Induction of cAMP level in human MDA-MB-231 cells at 0.1 to 25 uM", "format": "functional, cell-based", "summary_of_the_method": "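MDA-MB-231 cells serum-starved for 4 h, treated with 500μM IBMX for 30 min, then exposed to compound for a further 30 min. Cellular cAMP read by HTRF kit.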"}, "[5]": {"biological_target": "cAMP and cAMP-inhibited cGMP 3',5'-cyclic phosphodiesterase 10A (Homo sapiens) (UniProt Q9Y233)", "sequence (Q9Y233 whole entry)": "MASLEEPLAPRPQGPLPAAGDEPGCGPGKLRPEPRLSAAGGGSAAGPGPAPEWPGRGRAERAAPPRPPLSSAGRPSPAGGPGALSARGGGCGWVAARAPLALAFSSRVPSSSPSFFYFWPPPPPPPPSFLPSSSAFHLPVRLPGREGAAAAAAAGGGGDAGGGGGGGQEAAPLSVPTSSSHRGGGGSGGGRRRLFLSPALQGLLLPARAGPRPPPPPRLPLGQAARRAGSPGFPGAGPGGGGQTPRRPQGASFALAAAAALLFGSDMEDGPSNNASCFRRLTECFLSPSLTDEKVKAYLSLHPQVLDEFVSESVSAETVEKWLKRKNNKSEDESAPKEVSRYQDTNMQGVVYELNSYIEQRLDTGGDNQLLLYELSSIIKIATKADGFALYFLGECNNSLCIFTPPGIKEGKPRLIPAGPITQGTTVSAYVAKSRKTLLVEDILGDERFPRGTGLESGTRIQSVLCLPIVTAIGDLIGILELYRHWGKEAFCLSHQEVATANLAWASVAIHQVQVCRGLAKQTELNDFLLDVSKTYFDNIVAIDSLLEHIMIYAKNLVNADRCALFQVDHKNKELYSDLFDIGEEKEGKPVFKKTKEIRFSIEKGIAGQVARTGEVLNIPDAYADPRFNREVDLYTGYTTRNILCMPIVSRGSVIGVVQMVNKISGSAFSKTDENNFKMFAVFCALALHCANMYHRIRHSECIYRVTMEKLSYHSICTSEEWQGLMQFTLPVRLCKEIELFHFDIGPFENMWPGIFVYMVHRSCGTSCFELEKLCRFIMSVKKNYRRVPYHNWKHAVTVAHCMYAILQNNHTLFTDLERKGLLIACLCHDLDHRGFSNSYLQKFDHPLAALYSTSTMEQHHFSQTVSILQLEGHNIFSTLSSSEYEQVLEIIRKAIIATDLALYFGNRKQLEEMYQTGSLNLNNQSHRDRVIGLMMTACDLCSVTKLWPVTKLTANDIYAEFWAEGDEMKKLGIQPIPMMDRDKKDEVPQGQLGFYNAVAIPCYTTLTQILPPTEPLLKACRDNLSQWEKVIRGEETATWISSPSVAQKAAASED", "test": "Inhibition of PDE10A1 (unknown origin) activity at 1 to 10 uM"}, "[6]": {"biological_target": "Dual 3',5'-cyclic-AMP and -GMP phosphodiesterase 11A (Homo sapiens) (UniProt Q9HCR9)", "test": "Inhibition of PDE11A1 (unknown origin) activity at 1 to 10 uM", "summary_of_the_method": "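Recombinant PDE isoform activity was read by fluorescence polarization. A binding reagent complexes with the nucleotide monophosphate that the phosphodiesterase generates from cAMP/cGMP, and this raises the polarization of the labelled substrate. Reference standards were PDE1A3 10µM IBMX, PDE2A3 1nM BAY 60-7550, PDE3CAT 1µM cilostazol, PDE4CAT rolipram, PDE5CAT 0.1µM sildenafil, PDE7A […], PDE8A1 10µM BRL-50481, PDE9A1 1µM SB 36216 and PDE11A1 dipyridamole.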"}, "MDA-MB-231 [7]": {"test_system": "MDA-MB-231", "test": "Cytotoxicity against human MDA-MB-231 cells assessed as cell viability at 5 uM by MTT assay in presence of 100 ng/ml pertussis toxin for 16 hrs", "format": "functional, cell-based"}, "[8]": {"biological_target": "Induced myeloid leukemia cell differentiation protein Mcl-1 (Homo sapiens) (UniProt Q07820)", "sequence (Q07820 whole entry)": "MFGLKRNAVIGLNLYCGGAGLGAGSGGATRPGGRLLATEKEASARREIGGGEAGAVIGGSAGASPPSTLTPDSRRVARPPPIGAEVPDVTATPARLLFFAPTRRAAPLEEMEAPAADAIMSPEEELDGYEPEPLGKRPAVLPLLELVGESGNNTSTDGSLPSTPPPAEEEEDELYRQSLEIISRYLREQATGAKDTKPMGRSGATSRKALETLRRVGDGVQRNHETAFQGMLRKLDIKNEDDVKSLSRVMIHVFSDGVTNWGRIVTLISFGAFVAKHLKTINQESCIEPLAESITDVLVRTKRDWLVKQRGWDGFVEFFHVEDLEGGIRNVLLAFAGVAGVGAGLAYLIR", "test": "Inhibition of basal level Mcl1 phosphorylation in human MDA-MB-231 cells at 1 uM by ELISA", "format": "cell-based"}, "MDA-MB-231 [9]": {"test_system": "MDA-MB-231", "test": "Antiproliferative activity against human […] cells assessed as absence of growth recovery treated > 5 uM for 24 hrs followed by maintained in drug free medium for 72 hrs by MTT assay", "format": "functional, cell-based"}, "MDA-MB-231 [10]": {"test_system": "MDA-MB-231", "test": "Inhibition of TGF-beta1 expression in human MDA-MB-231 cells at 1 uM after 24 hrs by qPCR analysis", "format": "functional, cell-based", "summary_of_the_method": "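Gene expression was measured by qPCR in MDA-MB-231 breast cancer cells treated with 1µM compound. GAPDH served as the housekeeping internal control.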"}, "MCF7 [11]": {"test_system": "MCF7", "test": "Antitumor activity against human MCF7 cells xenografted in NIH-3 mouse assessed as large area of stroma/deletion of epithelial cells at 16 mg/kg, po for 25 days", "format": "functional, organism-based", "parameters": "dose 16 mg/kg"}, "MCF7 [12]": {"test_system": "MCF7", "test": "Induction of apoptosis in human MCF7 cells xenografted in NIH-3 mouse assessed as increase in Bax to Bcl2 ratio in tumor at 16 mg/kg, po for 25 days by qPCR", "format": "functional, organism-based", "parameters": "dose 16 mg/kg"}, "MCF7 [13]": {"test_system": "MCF7", "test": "Inhibition of TGFbeta expression in human MCF7 cells at 5 uM by ELISA", "format": "functional, cell-based"}, "[14]": {"biological_target": "Epidermal growth factor receptor (Homo sapiens) (UniProt P00533)", "sequence (P00533 whole entry)": "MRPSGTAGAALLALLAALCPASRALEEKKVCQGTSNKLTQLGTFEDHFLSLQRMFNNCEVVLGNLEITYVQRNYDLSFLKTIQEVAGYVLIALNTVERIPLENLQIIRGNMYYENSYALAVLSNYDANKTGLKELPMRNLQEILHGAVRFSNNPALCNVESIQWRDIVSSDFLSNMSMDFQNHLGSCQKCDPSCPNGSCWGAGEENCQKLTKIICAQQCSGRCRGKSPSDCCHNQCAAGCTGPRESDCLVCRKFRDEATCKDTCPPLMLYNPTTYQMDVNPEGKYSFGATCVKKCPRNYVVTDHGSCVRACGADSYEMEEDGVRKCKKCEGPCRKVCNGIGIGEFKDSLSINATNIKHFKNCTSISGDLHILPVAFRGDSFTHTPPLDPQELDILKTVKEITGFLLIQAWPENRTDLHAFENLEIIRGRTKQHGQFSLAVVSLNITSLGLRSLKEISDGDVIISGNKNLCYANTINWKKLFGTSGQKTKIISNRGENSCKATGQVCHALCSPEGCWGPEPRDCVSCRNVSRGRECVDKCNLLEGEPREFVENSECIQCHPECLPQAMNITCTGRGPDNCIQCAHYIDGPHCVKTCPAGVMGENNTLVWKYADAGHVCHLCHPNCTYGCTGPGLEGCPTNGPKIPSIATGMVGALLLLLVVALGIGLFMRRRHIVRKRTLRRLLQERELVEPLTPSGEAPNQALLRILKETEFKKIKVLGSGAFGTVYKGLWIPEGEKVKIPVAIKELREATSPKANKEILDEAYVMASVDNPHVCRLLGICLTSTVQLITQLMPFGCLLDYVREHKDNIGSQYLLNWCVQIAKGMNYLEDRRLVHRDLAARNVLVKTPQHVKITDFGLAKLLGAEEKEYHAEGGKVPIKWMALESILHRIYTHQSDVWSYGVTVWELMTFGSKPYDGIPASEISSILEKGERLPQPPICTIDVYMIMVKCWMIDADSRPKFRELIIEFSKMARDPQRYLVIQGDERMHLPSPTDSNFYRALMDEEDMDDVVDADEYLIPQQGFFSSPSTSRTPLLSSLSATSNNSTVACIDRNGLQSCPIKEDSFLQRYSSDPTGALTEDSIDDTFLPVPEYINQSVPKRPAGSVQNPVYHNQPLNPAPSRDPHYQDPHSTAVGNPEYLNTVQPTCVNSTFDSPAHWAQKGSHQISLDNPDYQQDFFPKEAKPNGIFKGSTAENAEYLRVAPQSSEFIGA", "test": "Inhibition of EGF-induced EGFR phosphorylation at Tyr992 in human MCF7 cells at 1 uM by ELISA", "format": "cell-based"}, "[15]": {"biological_target": "Mitogen-activated protein kinase; ERK1/ERK2 (Homo sapiens) (UniProt P27361+P28482)", "test": "Inhibition of EGF-induced ERK1/2 phosphorylation in human MDA-MB-231 cells at 1 uM by ELISA", "format": "cell-based"}, "[16]": {"biological_target": "Epidermal growth factor receptor (Homo sapiens) (UniProt P00533)", "test": "Inhibition of EGFR phosphorylation at Tyr790 (unknown origin) at 10 uM"}, "[17]": {"test": "Antiproliferative activity against human COLO205 cells after 24 hrs by MTT assay", "format": "functional, cell-based", "settings": "COLO 205, 24 h", "summary_of_the_method": "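MTT viability: cells seeded at 1×10^4 per well in DMEM with 10% FBS, left to adhere overnight, then serum-starved 4 h. Compounds were given at a range of doses, with 0.1% DMSO vehicle as control. EC50 was taken from dose-response curves spanning 100nM-50µM. Data are mean ± SEM from at least three independent experiments.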"}, "[18]": {"test": "Safety index, ratio of IC50 for human MCF10A cells to EC50 for human SW620 cells", "format": "toxicity, cell-based, SW-620", "settings": "MCF10A cells versus SW620 cells, read-out: Ratio IC50/EC50", "summary_of_the_method": "(§2)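 Safety index is the IC50 in the normal cells divided by the EC50 in the cancer cells. Both values come from MTT assays: cells in DMEM with 10% FBS, serum-starved 4 h, then exposed to compound across a 100nM-50µM dose range with 0.1% DMSO as vehicle control.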"}, "[19]": {"test": "Safety index, ratio of IC50 for human MCF10A cells to EC50 for human COLO205 cells", "format": "toxicity, cell-based, COLO 205", "settings": "MCF10A cells versus COLO205 cells, read-out: Ratio IC50/EC50", "summary_of_the_method": "as §2"}, "MCF7 [20]": {"test_system": "MCF7", "test": "Cell cycle arrest in human […] cells assessed as accumulation at subG1 phase at 2.5 uM by propidium iodide staining by FACS analysis (reference value: 0.1%)", "format": "functional"}, "MCF7 [21]": {"test_system": "MCF7", "test": "Cell cycle arrest in human […] MCF7 cells assessed as accumulation at S phase at 5 uM by propidium iodide staining by FACS analysis (reference value: 24.76%)", "format": "functional"}, "MCF7 [22]": {"test_system": "MCF7", "test": "Cell cycle arrest in human […] cells assessed as accumulation at subG1 phase at 5 uM by propidium iodide staining by FACS analysis (reference value: 0.1%)", "format": "functional"}, "MCF7 [23]": {"test_system": "MCF7", "test": "Cell cycle arrest in human […] cells assessed as accumulation at G1 phase at 7.5 uM by propidium iodide staining by FACS analysis (reference value: 62.88%)", "format": "functional"}, "MDA-MB-231 [24]": {"test_system": "MDA-MB-231", "test": "Cell cycle arrest in human […] cells assessed as accumulation at G2 phase at 2.5 uM by propidium iodide staining by FACS analysis (reference value: 22.74%)", "format": "functional"}, "MDA-MB-231 [25]": {"test_system": "MDA-MB-231", "test": "Cell cycle arrest in human […] cells assessed as accumulation at subG1 phase at 2.5 uM by propidium iodide staining by FACS analysis (reference value: 0.3%)", "format": "functional"}, "Mus musculus": {"test_system": "Mus musculus", "test": "Toxicity in human MCF7 cells xenografted in NIH-3 mouse assessed as changed in body weight at 8 mg/kg, po for 29 days relative to control", "format": "organism-based", "parameters": "dose 8 mg/kg, route oral", "settings": "in vivo, 696 h"}, "MCF7 [26]": {"test_system": "MCF7", "test": "Antitumor activity against human MCF7 cells xenografted in NIH-3 mouse assessed as reduction in tumor volume at 16 mg/kg, po for 29 days relative to control", "format": "functional", "settings": "MCF7, 696 h", "summary_of_the_method": "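MCF-7 cells (5x10^6 in 100μl PBS) injected intraperitoneally into NIH-III nude mice; after tumor induction, groups of n=10 dosed orally daily for 29 days at 8 or 16 mg/kg/day in 1% carboxymethyl cellulose (vehicle controls). Tumor diameter by vernier calipers every third day; volume = π/6×d³ (d mean diameter).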"}},
  "note": "pEC50: −log10 of the molar value. Active and inactive are the calls of the source. No cut-off for these calls is given here.",
  "data": [
    {"smiles": "CCN(CC)CCO/N=C(\\c1ccc(SC)cc1)c1cccc2ccccc12", "values": [
      {"measurement": "inhibition", "setting": "[1]", "value": "inactive"},
      {"measurement": "inhibition", "setting": "[2]", "value": "inactive"},
      {"measurement": "inhibition", "setting": "[3]", "value": "inactive"},
      {"measurement": "Activity", "setting": "MDA-MB-231 [4]", "value": "Active"},
      {"measurement": "inhibition", "setting": "[5]", "value": "inactive"},
      {"measurement": "inhibition", "setting": "[6]", "value": "inactive"},
      {"measurement": "inhibition", "setting": "MDA-MB-231 [7]", "value": "inactive"},
      {"measurement": "inhibition", "setting": "[8]", "value": "Active"},
      {"measurement": "Activity", "setting": "MDA-MB-231 [9]", "value": "Active"},
      {"measurement": "inhibition", "setting": "MDA-MB-231 [10]", "value": "Active"},
      {"measurement": "Activity", "setting": "MCF7 [11]", "value": "Active"},
      {"measurement": "Activity", "setting": "MCF7 [12]", "value": "Active"},
      {"measurement": "inhibition", "setting": "MCF7 [13]", "value": "inactive"},
      {"measurement": "inhibition", "setting": "[14]", "value": "Active"},
      {"measurement": "inhibition", "setting": "[15]", "value": "Active"},
      {"measurement": "inhibition", "setting": "[16]", "value": "inactive"}
    ]},
    {"smiles": "CCN(CC)CCO/N=C(\\c1ccc(SC)cc1)c1cccc2ccccc12.O=C(O)C(=O)O", "values": [
      {"measurement": "pEC50", "setting": "[17]", "value": 5.38},
      {"measurement": "selectivity ratio", "setting": "[18]", "value": 2.2},
      {"measurement": "selectivity ratio", "setting": "[19]", "value": 4.7},
      {"measurement": "Activity", "setting": "MCF7 [20]", "value": 0.4, "unit": "%"},
      {"measurement": "Activity", "setting": "MCF7 [21]", "value": 13.88, "unit": "%"},
      {"measurement": "Activity", "setting": "MCF7 [22]", "value": 0.9, "unit": "%"},
      {"measurement": "Activity", "setting": "MCF7 [23]", "value": 85.99, "unit": "%"},
      {"measurement": "Activity", "setting": "MDA-MB-231 [24]", "value": 6.22, "unit": "%"},
      {"measurement": "Activity", "setting": "MDA-MB-231 [25]", "value": 0.99, "unit": "%"},
      {"measurement": "Activity", "setting": "Mus musculus", "value": "Non-toxic"},
      {"measurement": "inhibition in vivo at 16 mg/kg", "setting": "MCF7 [26]", "value": 50, "unit": "%"}
    ]}
  ]
}
